Results from PMC6740333 (Bioconjugate chemistry, 2018).
Read-outs that look alike come from different tables or passages of the source.

Assays:
[1] = Dispersion stability of surfactant-stabilized GNRs at high ionic strength; type: physicochemical; settings: 1 M NaCl
In short: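 Citrate-stabilized gold nanorods were centrifuged and redispersed twice in 0.1 M NaCl containing millimolar zwitterionic sulfobetaine surfactant. Ionic strength was then raised with brine to 0.5 or 1.0 M. Dispersion stability was followed as retention of optical density, measured by absorbance spectrophotometry, after one day and one week.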

MDCK cells = test: Cell viability assay; type: cell-based, canine; settings: read-out: Cell viability IC50, MTT, mean of triplicate
In short: (§1)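 HepaRG, MDCK (canine kidney) or LLC-PK1 (pig kidney) cells were grown at 37°C, 5% CO2 in RPMI 1640 with 10% FBS, 1% glutamine and 1% penicillin–streptomycin. Cells were exposed for 24 h at 37°C to serial dilutions of sulfobetaine surfactant in medium (final-volume concentrations). MTT (0.5%) was added for 4 h, formazan was dissolved in DMSO 16 h in the dark, and A590 was read against medium-only controls. Triplicate.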

HepaRG cells = test: Cell viability assay; type: cell-based, human
In short: as §1

SKOV-3 cells = test: Cell viability assay; type: cell-based; settings: Homo sapiens, SK-OV-3, 24 h, read-out: Cell viability IC50
In short: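 SKOV-3 cells in folate-free RPMI 1640 (10% FBS, 1% penicillin–streptomycin) were seeded at 5,000 cells/100 μL and preincubated 24 h at 37°C, 5% CO2. Serial dilutions in medium (final-volume concentrations) were added for 24 h at 37°C. MTT (0.5%) was then added for 4 h, followed by DMSO solubilization 16 h at 25°C in the dark. A590 was normalized to medium-only cells. Triplicate.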

LLC-PK1 cells = test: Cell viability assay; type: cell-based, pig; settings: read-out: Cell viability IC50; LLC-PK1, MTT, mean of triplicate
In short: as §1

[2] = read-out: Cell viability IC50, MTT, mean of triplicate

SMILES | retention of optical density of stabilized GNRs ([1]; after one day) | retention of optical density of stabilized GNRs ([1]; after one week) [%] | IC50 (MDCK cells) [µM] | IC50 (HepaRG cells; [2]) [µM] | IC50 (SKOV-3 cells) [µM] | IC50 (HepaRG cells; Homo sapiens, read-out: Cell viability IC50) [µM] | IC50 (LLC-PK1 cells) [µM]
CCCCCCCCCCCCCCCCCC[N+](C)(C)CCCS(=O)(=O)[O-] [C18-SB, 3-(N,N-dimethyloctadecylammonio)sulfopropyl betaine] | over 90% | 80 | 56 | 52 | – | – | –
CCCCCCCCCCCCCCCC[N+](C)(C)C [CTAB, cetyltrimethylammonium bromide] | – | – | – | – | 8 | 8 | –
CCCCCCCC/C=C\CCCCCCCC[N+](C)(C)CCCS(=O)(=O)[O-] [OSB, oleylsulfobetaine] | over 90% | 80 | 42 | 32 | – | – | 62

Second part, led by results:

retention of optical density of stabilized GNRs ([1]; after one day) | retention of optical density of stabilized GNRs ([1]; after one week) [%] | SMILES | IC50 (MDCK cells) [µM] | IC50 (HepaRG cells; [2]) [µM] | IC50 (SKOV-3 cells) [µM] | IC50 (HepaRG cells; Homo sapiens, read-out: Cell viability IC50) [µM] | IC50 (LLC-PK1 cells) [µM]
over 90% | 80 | CCCCCCCCCCCCCC(=O)NCCC[N+](C)(C)CCCS(=O)(=O)[O-] [ASB-14] | 120 | 105 | – | – | –
over 90% | 80 | CCCCCCCCCCCCCCCC(=O)NCCC[N+](C)(C)CCCS(=O)(=O)[O-] [ASB-16] | 81 | 58 | – | – | –
